Key:
[1] = molecular target: T1, PPARγ ligand-binding domain (LBD) (Homo sapiens, UniProt P37231); experiment: PPARγLBD-Gal4-luciferase reporter transactivation assay; format: cell-based; settings: 20 μmol/L GW9662, 10 μmol/L YR4-42; Figure 1H
T1 sequence (P37231 204-505): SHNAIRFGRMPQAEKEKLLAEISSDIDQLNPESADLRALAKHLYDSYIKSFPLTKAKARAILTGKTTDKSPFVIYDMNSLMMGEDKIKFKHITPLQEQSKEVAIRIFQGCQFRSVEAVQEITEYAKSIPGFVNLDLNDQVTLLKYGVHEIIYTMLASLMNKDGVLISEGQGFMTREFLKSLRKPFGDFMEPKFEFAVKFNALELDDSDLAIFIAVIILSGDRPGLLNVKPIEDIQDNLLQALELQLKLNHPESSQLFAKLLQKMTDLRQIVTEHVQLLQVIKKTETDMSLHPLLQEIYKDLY

DIO-C57BL/6J mice = experiment: In vivo pharmacological evaluation in diet-induced obese mice; design: species or system mouse; settings: YR4-42 50 mg/kg
Procedure, shortened: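 Male C57BL/6J mice (6 weeks old) on 60%-fat diet for 10 weeks, continued throughout; 16-week-old DIO mice randomised, n = 12/group, gavaged 38 days with 0.5% CMC-Na vehicle, pioglitazone 25 mg/kg or test compound 50 mg/kg; chow-fed vehicle controls. Body weight every 2 days; insulin tolerance test day 14 (AUC); day 38 liver weighed, TG/TC/FFA by kits normalised to tissue weight; mean ± SEM.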

effect of antagonist on PPARγ transactivation induced by YR4-42 [1]	SMILES	hepatic TG, total cholesterol and FFA (DIO-C57BL/6J mice; 38th day, pioglitazone 25 mg/kg oral, Figure 3K-M)	body weight of DIO mice (DIO-C57BL/6J mice; oral gavage 38 days, pioglitazone 25 mg/kg, Figure 3A,B)
inhibited	O=C(Nc1ccccc1)c1cc([N+](=O)[O-])ccc1Cl [GW9662]	–	–
–	CCc1ccc(CCOc2ccc(CC3SC(=O)NC3=O)cc2)nc1 (stereo not drawn) [pioglitazone]	increased	further enhanced weight gain
